# Measured values of several laboratories.
# Protocols differ between the studies behind these lines.
# Target: Serine/threonine-protein kinase Nek4 (NEK4, Homo sapiens, UniProt P51957)
SMILES,observed,action,technique,concentration,measurement,result
Nc1ncnc2occ(-c3ccc(NC(=O)Nc4cc(C(F)(F)F)ccc4F)cc3)c12,cell-free assay,inhibitor,,20 µM,remaining signal,2.8%
O=C1NC(=O)c2cc(Nc3ccc(F)cc3)c(Nc3ccc(F)cc3)cc21,cell-free assay,,,0.5 µM,remaining signal,107%
CS(=O)(=O)N1CCCC(NC(=O)[C@H](CCC2CCCCC2)NC(=O)c2ccc(CNC(=O)c3cnc4ccccn34)cc2)C1 (stereo partly drawn),cell-free assay,,competition with immobilised ligand,0.1 µM,remaining binding,100%
O=C1Nc2ccc(Cl)cc2C1=Cc1cc(Cl)c(O)c(Cl)c1,cell-free assay,,,0.5 µM,remaining signal,88.2%
CC/C(=N\NC(=O)NCc1cccc(O)c1)c1ccc(O)c(C)c1O,enzyme activity,inhibitor,,0.1 µM,inhibition,-1.9%
Cc1c(NC(=O)c2cc(C(N)=O)nc3cc(F)ccc23)c(C(F)(F)F)nn1Cc1ccc(C#N)cc1,cell-free assay,,competition with immobilised ligand,1 µM,remaining binding,92%
CCCCNc1ncc2c(-c3ccc(F)cc3)nn(C[C@H]3CC[C@H](N)CC3)c2n1,target engagement in cells,inhibitor,chemoproteomics,20 mM,inhibition,-16.7%
O=C(Nc1cnn(-c2csc(C(=O)NC3COC3)c2)c1)Nc1c(F)cccc1Cl,enzyme activity,inhibitor,,5 µM,remaining activity,90.8%
COc1ccc2c(c1)O[C@@H](c1ccc(OC)c(OC)c1)C[C@H]2NC(=O)C1(c2ccc3c(c2)OC(F)(F)O3)CC1,cell-free assay,,competition with immobilised ligand,1 µM,remaining binding,75%
Cc1ccc(C(=O)Nc2ccc(CN3CCN(C)CC3)c(C(F)(F)F)c2)cc1C#Cc1cnc2cccnn12,enzyme activity,inhibitor,,23.5 nM,remaining activity,61%
CC1=C(C#N)[C@@H](c2ccc3[nH]nc(C)c3c2)C(C#N)=C(c2ccc(Cl)cc2)N1,cell-free assay,,competition with immobilised ligand,1 µM,remaining binding,90.1%
CC(C)(C)c1nc(-c2cccc(NS(=O)(=O)c3c(F)cccc3F)c2F)c(-c2ccnc(N)n2)s1,enzyme activity,inhibitor,radiometric,1 µM,remaining activity,92%
COc1cc(Cl)c(C(=O)N[C@@H](CN[C@H]2CC[C@@H](N)CC2)Cc2ccc(C#N)cc2)cc1-c1ccc(CN[C@H](C)c2ccc(C)cc2)o1,enzyme activity,inhibitor,,1 µM,remaining activity,106%
O=C(Nc1cnn(-c2csc(C(=O)NC3COC3)c2)c1)Nc1ccccc1Cl,enzyme activity,inhibitor,,5 µM,remaining activity,109%
O=C(NCCCC1CCCCC1)c1ccc(CNC(=O)c2cnn(-c3ccccc3)c2C(F)(F)F)cc1,cell-free assay,,competition with immobilised ligand,0.1 µM,remaining binding,100%
CN(C)C1CCN(CC#Cc2nn(C3CCCC3)c3nc(NCc4ccccc4)ncc23)C1 (stereo not drawn),enzyme activity,inhibitor,FRET,10 µM,inhibition,12%
CCCOc1ccc([C@H]2[C@H](C(=O)O)[C@@H](c3ccc4c(c3)OCO4)CN2CC(=O)Nc2c(CC)cccc2CC)cc1,cell-free assay,,competition with immobilised ligand,1 µM,remaining binding,71%
COc1cc2ncnc(Nc3ccc(Oc4ccccc4)cc3C)c2cc1OC,enzyme activity,inhibitor,,1 µM,inhibition,1%
